Activity calls are given as the source filed them. The rule behind the calls is not given here.
Tests used:
[1] = system: PC-3; test: Cytotoxicity against p53-deficient human PC3 cells after 48 hrs by SRB assay; format: functional, cell-based; details: PC-3, 48 h
How it was run: (§1)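 Cell lines came from CCRC, Taiwan. Cells were seeded at about 5 × 10^3 per well and left overnight. They were then given serum-free medium containing 0-10 μM compound (0.08-10 μM serial dilutions) for 48 h at 37 °C. Cells were fixed with TCA (10% final), stained with SRB (0.4% final), and the dye was dissolved in 10 mM Tris with A515 read. IC50 was taken from a fitted log concentration-response curve.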

[2] = Cytotoxicity against estrogen receptor-negative human […] cells expressing p53 mutant after 48 hrs by SRB assay; format: functional, cell-based; how it was run: as §1
[3] = system: HepG2; test: Cytotoxicity against human HepG2 cells expressing wild type p53 after 48 hrs by SRB assay; format: functional, cell-based; details: HepG2, 48 h; how it was run: as §1
[4] = system: HeLa; test: Cytotoxicity against p53-deficient human HeLa cells after 48 hrs by SRB assay; format: functional, cell-based; how it was run: as §1
[5] = system: A549; test: Cytotoxicity against human A549 cells expressing wild type p53 after 48 hrs by SRB assay; format: functional, cell-based; details: A549, 48 h; how it was run: as §1
[6] = system: K562; test: Cytotoxicity against p53-deficient human K562 cells after 48 hrs by SRB assay; format: functional, cell-based; details: K562, 48 h
[7] = system: Bel-7402; test: Cytotoxicity against human Bel7402 cells after 48 hrs by MTT assay; format: functional, cell-based; details: Bel-7402, 48 h
[8] = system: THP-1; test: Cytotoxicity against human THP1 cells expressing p53 mutant after 48 hrs by SRB assay; format: functional, cell-based; details: THP-1, 48 h
[9] = system: AGS; test: Cytotoxicity against human AGS cells expressing wild type p53 after 48 hrs by SRB assay; format: functional, cell-based; how it was run: as §1
[10] = molecular target: T1, DNA topoisomerase 1 (Homo sapiens) (UniProt P11387); test: Inhibition of DNA topoisomerase 1-mediated supercoiled Escherichia coli pBR322 DNA relaxation upto 25 uM after 30 mins
T1 sequence (whole entry): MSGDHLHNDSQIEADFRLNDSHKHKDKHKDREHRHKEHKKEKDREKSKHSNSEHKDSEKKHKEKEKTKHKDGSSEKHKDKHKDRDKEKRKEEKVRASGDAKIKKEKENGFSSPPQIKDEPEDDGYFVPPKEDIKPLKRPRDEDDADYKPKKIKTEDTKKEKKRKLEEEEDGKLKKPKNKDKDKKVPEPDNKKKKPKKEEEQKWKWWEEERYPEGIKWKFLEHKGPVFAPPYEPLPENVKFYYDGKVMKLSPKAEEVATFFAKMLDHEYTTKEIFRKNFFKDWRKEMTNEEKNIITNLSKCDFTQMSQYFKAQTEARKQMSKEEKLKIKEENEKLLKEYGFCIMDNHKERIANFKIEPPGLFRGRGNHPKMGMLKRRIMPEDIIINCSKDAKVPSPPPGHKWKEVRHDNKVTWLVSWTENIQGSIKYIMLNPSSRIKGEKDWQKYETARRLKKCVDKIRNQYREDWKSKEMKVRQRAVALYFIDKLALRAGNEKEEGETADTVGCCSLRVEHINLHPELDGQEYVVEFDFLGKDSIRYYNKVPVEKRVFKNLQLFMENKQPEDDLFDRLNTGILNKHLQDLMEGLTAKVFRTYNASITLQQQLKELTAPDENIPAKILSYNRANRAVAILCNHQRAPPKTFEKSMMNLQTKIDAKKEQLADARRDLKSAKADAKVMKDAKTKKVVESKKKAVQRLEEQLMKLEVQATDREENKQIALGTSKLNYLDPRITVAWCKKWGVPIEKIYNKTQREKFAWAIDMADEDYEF

[11] = system: KB; test: Cytotoxicity against human KB cells after 48 hrs by MTT assay; format: functional, cell-based
[12] = Solubility in assay condition at 50 uM; format: physicochemical
[13] = system: A2780; test: Cytotoxicity against human A2780 cells after 48 hrs by MTT assay; format: functional, cell-based; details: A2780, 48 h
[14] = system: HT-29; test: Cytotoxicity against human HT-29 cells expressing p53 mutant after 48 hrs by SRB assay; format: functional, cell-based; details: HT-29, 48 h; how it was run: as §1
[15] = system: MCF7; test: Cytotoxicity against estrogen receptor-positive human MCF7 cells expressing wild type p53 after 48 hrs by SRB assay; format: functional, cell-based; details: MCF7, 48 h; how it was run: as §1
[16] = system: U-937; test: Cytotoxicity against human U937 cells expressing p53 mutant after 48 hrs by SRB assay; format: functional, cell-based; details: U-937, 48 h
[17] = Cytotoxicity against p53-deficient human Hep3B cells after 48 hrs by SRB assay; format: functional, cell-based, Hep 3B2; how it was run: as §1
[18] = system: HT-29; test: Cell cycle distribution in human HT-29 cells assessed as accumulation at S phase at 0.1 uM after 24 hrs by flow cytometry; format: functional, cell-based
How it was run: (§2)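 HT-29 cells were exposed to vehicle or compound for 6, 12, 24 or 48 h. Attached and floating cells were collected by trypsin-EDTA, fixed in 70% ethanol, and treated with 0.1% Triton X-100 for 30 min. They were stained with 50 μg/mL PI plus 50 μg/mL RNase A for 30 min in the dark at room temperature. 10000 cells were read by FL2 at 488 nm excitation. S-phase and sub-G1 (apoptotic) fractions are expressed as % of total cells.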

[19] = system: HT-29; test: Cell cycle distribution in human HT-29 cells assessed as accumulation at S phase at 0.1 uM after 6 hrs by flow cytometry; format: functional, cell-based; how it was run: as §2
[20] = system: HT-29; test: Cell cycle distribution in human HT-29 cells assessed as accumulation at S phase at 0.1 uM after 48 hrs by flow cytometry; format: functional, cell-based; how it was run: as §2
[21] = system: HT-29; test: Antitumor activity against human HT-29 cells xenografted in athymic BALB/c nude mouse at 5 mg/kg, ip for 2 days measured after 30 days relative to placebo control; format: functional; details: route intraperitoneal
How it was run: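 Female athymic BALB/c nude mice (35-40 days old, 18-22 g). HT-29 tumours first grown from 1 × 10^7 cells injected s.c. in the axillary fossa, then excised and transplanted. Treatment started at 100-300 mm3. Groups of n=6 were dosed i.p. daily in 400 μL: saline for 10 days, 5 mg/kg for 2 days, or 75/150 mg/kg for 10 days. Caliper volume was V=1/2·a·b². Values are relative to start volume, compared with placebo by Student's t test, and mice were killed on day 30.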

[22] = system: HT-29; test: Cell cycle distribution in human HT-29 cells assessed as accumulation at S phase at 0.1 uM after 12 hrs by flow cytometry; format: functional, cell-based; how it was run: as §2
[23] = system: HT-29; test: Induction of apoptosis in human HT-29 cells assessed as increase in accumulation at sub-G1 phase at 0.1 uM after 48 hrs by flow cytometry; format: functional; how it was run: as §2
[24] = system: HT-29; test: Cell cycle distribution in human HT-29 cells assessed as accumulation at sub-G1 phase at 0.1 uM after 48 hrs by flow cytometry; format: functional, cell-based; how it was run: as §2
[25] = molecular target: T1, DNA topoisomerase 1 (Homo sapiens); test: Induction of human topoisomerase 1-mediated chromosomal DNA strand breaks in HT-29 cells at 10 uM after 1 hr by comet assay; format: cell-based
How it was run: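 HT-29 cells were seeded at 1 × 10^4 per well and attached overnight, then treated for 1 h. Untreated cells served as negative control. Cells in low-melting agarose on precoated slides were lysed at pH 10.5 for 30 min at 4 °C and unwound in 300 mM NaOH/1 mM EDTA (pH >13) for 30 min at 4 °C. Electrophoresis ran 10 min at 16 V, with SYBR Gold staining. Read-out was mean % tail DNA from ≥50 nuclei, duplicates in three independent experiments.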

SMILES	GI50 [1] [µM]	IC50 [1] [µM]	GI50 [2] [µM]	IC50 [2] [µM]	GI50 [3] [µM]	IC50 [3] [µM]	GI50 [4] [µM]	IC50 [4] [µM]	GI50 [5] [µM]	IC50 [5] [µM]	IC50 [6] [µM]	IC50 [8] [µM]	GI50 [9] [µM]	IC50 [9] [µM]	GI50 [14] [µM]	IC50 [14] [µM]	GI50 [15] [µM]	IC50 [15] [µM]	IC50 [16] [µM]	GI50 [17] [µM]	other results
C[C@H]1COc2c(N3CCN(C)CC3)c(F)cc3c(=O)c(-c4nc5ccc([N+](=O)[O-])cc5s4)cn1c23	1.8	9.9	> 10	> 10	7.6	> 10	> 10	> 10	3.9	> 10	> 10	> 10	7	8.8	5	10	> 10	> 10	> 10	> 10	IC50 [7]: 2 µM; inhibition [10]: inactive; IC50 [11]: 0.6 µM; solubility [12]: Insoluble; IC50 [13]: 1.2 µM; IC50 [17]: > 10 µM
CC[C@@]1(O)C(=O)OCc2c1cc1n(c2=O)Cc2cc3c(CN(C)C)c(O)ccc3nc2-1 [TOPOTECAN]	1.3	2	0.9	2	1.2	1.6	0.08	1.6	0.9	1.9	1.7	1.5	0.1	0.3	0.08	0.4	0.8	2	1.1	0.4	Activity [18]: Active; Activity [19]: Active; Activity [20]: Active; Activity [21]: 76%; Activity [22]: Active; IC50 [17]: 1.4 µM; Activity [23]: 40.5%; Activity [24]: Active
CC[C@@]1(O)C(=O)OCc2c1cc1n(c2=O)Cc2cc3ccccc3nc2-1 [CAMPTOTHECIN]	0.7	1.4	0.08	1.7	0.1	0.2	0.04	0.2	0.01	0.04	1.4	0.6	0.01	0.02	0.03	0.4	0.01	1.1	0.3	0.01	Activity [18]: Active; Activity [19]: Active; Activity [20]: Active; Activity [22]: Active; Activity [25]: 84%; IC50 [17]: 0.06 µM; Activity [23]: 44.8%; Activity [24]: Active
CCn1cc(-c2nc3ccc(Cl)cc3[nH]2)c(=O)c2cc(F)c(N3CCNCC3)cc21	3.3	4.8	0.9	2.3	1.8	3.7	1.2	4.2	1	0.5	2.7	2.8	4.5	1	1.8	4.7	4.2	4.5	4.2	0.9	IC50 [7]: 2.8 µM; IC50 [11]: 1.6 µM; IC50 [13]: 4.9 µM; IC50 [17]: 2.3 µM
CCn1cc(-c2nc3ccc([N+](=O)[O-])cc3s2)c(=O)c2cc(F)c(N3CCNC(C)C3)c(F)c21 (stereo not given)	2.7	10	2.3	7.4	0.9	3.6	1.7	9.9	1.5	7	> 10	> 10	3.3	5.4	1	5	> 10	> 10	> 10	0.6	IC50 [7]: 4.1 µM; IC50 [11]: 4.7 µM; IC50 [13]: 3.3 µM; IC50 [17]: 1.4 µM
